Test results taken from ChEMBL document CHEMBL1156239, “Synthesis, anticonvulsant and antimicrobial activities of some new 2-acetylnaphthalene derivatives” (Bioorg Med Chem, 2010).
≈ marks a conversion by molar mass, not a printed value. Calls of active or inactive are those of the source. The calls are words filed in the database; no cut-off is given here.

Tests used:
Mus musculus [1] = assay: Anticonvulsant activity in CF1 mouse assessed as inhibition of maximal electroshock-induced seizures at 30 mg/kg, ip after 4 hrs; type: functional, organism-based; parameters: dose 30 mg/kg
Summary of the method: (§1)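 Male albino CF#1 mice (18–25.5 g), compound suspended in 0.5% methylcellulose, given ip 0.5 h or 4 h before test. Eyes treated with 0.5% tetracaine HCl in saline; corneal-type MES at 60 Hz, 50 mA for 0.2 s; protection scored as animals protected/tested.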

Mus musculus [2] = assay: Anticonvulsant activity in CF1 mouse assessed as inhibition of maximal electroshock-induced seizures at 30 mg/kg, ip after 0.5 hrs; type: functional, organism-based; parameters: dose 30 mg/kg; summary of the method: as §1
Pseudomonas aeruginosa = assay: Antibacterial activity against Pseudomonas aeruginosa ATCC 27853 after 24 hrs by broth microdilution method; type: functional; conditions: ATCC 27853, 24 h
Summary of the method: (§2)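 Broth microdilution in Mueller Hinton broth; compound stocks in DMSO, diluted into test medium. Plates incubated at 35 °C and read visually after 24 h. MIC taken as lowest concentration preventing visible growth. Ampicillin reference.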

Mus musculus [3] = assay: Anticonvulsant activity in CF1 mouse assessed as inhibition of maximal electroshock-induced […] seizures at 300 mg/kg, ip after 0.5 hrs; type: functional, organism-based; parameters: dose 300 mg/kg; summary of the method: as §1
Staphylococcus aureus = assay: Antibacterial activity against Staphylococcus aureus ATCC 25923 after 24 hrs by broth microdilution method; type: functional; conditions: ATCC 25923, 24 h; summary of the method: as §2
Mus musculus [4] = assay: Neurotoxicity in CF1 mouse assessed as ability to grasp rotarod at 300 mg/kg, ip after 0.5 hrs by rotarod test; type: toxicity, organism-based; parameters: dose 300 mg/kg, route intraperitoneal; conditions: in vivo
Summary of the method: (§3)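 Male albino CF#1 mice (18–25.5 g) dosed ip with compound suspended in 0.5% methylcellulose, 0.5 h or 4 h before testing; neurotoxicity assessed by rotarod, scored as number toxic/number tested.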

Mus musculus [5] = assay: Neurotoxicity in CF1 mouse at 300 mg/kg, ip after 4 hrs by rotarod test; type: toxicity, organism-based; parameters: dose 300 mg/kg, route intraperitoneal; conditions: in vivo; summary of the method: as §3
Mus musculus [6] = assay: Neurotoxicity in CF1 mouse at 100 mg/kg, ip after 4 hrs by rotarod test; type: toxicity, organism-based; parameters: dose 100 mg/kg, route intraperitoneal; conditions: in vivo; summary of the method: as §3
Enterococcus faecalis = assay: Antibacterial activity against Enterococcus faecalis ATCC 29212 after 24 hrs by broth microdilution method; type: functional; conditions: ATCC 29212, 24 h; summary of the method: as §2
Escherichia coli = assay: Antibacterial activity against Escherichia coli ATCC 25922 after 24 hrs by broth microdilution method; type: functional; conditions: ATCC 25922, 24 h; summary of the method: as §2
Pichia kudriavzevii = assay: Antifungal activity against Candida krusei ATCC 6258 after 48 hrs by broth microdilution method; type: functional; conditions: ATCC 6258, 48 h
Mus musculus [7] = assay: Anticonvulsant activity in CF1 mouse assessed as inhibition of maximal electroshock-induced seizures at 100 mg/kg, ip after 0.5 hrs; type: functional, organism-based; parameters: dose 100 mg/kg; summary of the method: as §1
Mus musculus [8] = assay: Neurotoxicity in CF1 mouse at 30 mg/kg, ip after 4 hrs by rotarod test; type: toxicity, organism-based; parameters: dose 30 mg/kg, route intraperitoneal; conditions: in vivo; summary of the method: as §3
Mus musculus [9] = assay: Anticonvulsant activity in CF1 mouse assessed as inhibition of maximal electroshock-induced seizures at 300 mg/kg, ip after 4 hrs; type: functional, organism-based; parameters: dose 300 mg/kg; summary of the method: as §1
Mus musculus [10] = assay: Anticonvulsant activity in CF1 mouse assessed as inhibition of maximal electroshock-induced seizures at 100 mg/kg, ip after 4 hrs; type: functional, organism-based; parameters: dose 100 mg/kg; summary of the method: as §1
Mus musculus [11] = assay: Neurotoxicity in CF1 mouse at 30 mg/kg, ip after 0.5 hrs by rotarod test; type: toxicity, organism-based; parameters: dose 30 mg/kg, route intraperitoneal; conditions: in vivo; summary of the method: as §3
Candida parapsilosis = assay: Antifungal activity against Candida parapsilosis ATCC 22019 after 48 hrs by broth microdilution method; type: functional; conditions: Lodderomyces parapsilosis, ATCC 22019, 48 h
Mus musculus [12] = assay: Anticonvulsant activity in CF1 mouse assessed as inhibition of maximal electroshock-induced seizures at 300 mg/kg, ip after 0.5 hrs; type: functional, organism-based; parameters: dose 300 mg/kg; summary of the method: as §1
Mus musculus [13] = assay: Neurotoxicity in CF1 mouse assessed as muscle spasms at 300 mg/kg, ip after 0.5 hrs by rotarod test; type: toxicity, organism-based, Muscle tissue; parameters: dose 300 mg/kg, route intraperitoneal; conditions: in vivo
Rattus norvegicus [14] = assay: Anticonvulsant activity in Sprague-Dawley rat assessed as inhibition of maximal electroshock-induced seizures at 30 mg/kg, ip after 0.5 hrs; type: functional, organism-based; parameters: dose 30 mg/kg
Rattus norvegicus [15] = assay: Neurotoxicity in Sprague-Dawley rat at 30 mg/kg, ip after 2 hrs by rotarod test; type: toxicity, organism-based; parameters: dose 30 mg/kg, route intraperitoneal; conditions: in vivo
Rattus norvegicus [16] = assay: Anticonvulsant activity in Sprague-Dawley rat assessed as inhibition of maximal electroshock-induced seizures at 30 mg/kg, po after 0.5 hrs; type: functional, organism-based; parameters: dose 30 mg/kg
Summary of the method: (§4)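 Male albino Sprague-Dawley rats (105–130 g) given a single oral 30 mg/kg dose suspended in 0.5% methylcellulose; MES (60 Hz, 150 mA, 0.2 s, tetracaine-anesthetized eyes) at 0.25, 0.5, 1, 2 and 4 h; 4 rats per time point; scored protected/tested.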

Rattus norvegicus [17] = assay: Neurotoxicity in Sprague-Dawley rat at 30 mg/kg, po after 1 hr by rotarod test; type: toxicity, organism-based; parameters: dose 30 mg/kg, route oral; conditions: in vivo
Rattus norvegicus [18] = assay: Neurotoxicity in Sprague-Dawley rat at 30 mg/kg, po after 0.25 hrs by rotarod test; type: toxicity, organism-based; parameters: dose 30 mg/kg, route oral; conditions: in vivo
Rattus norvegicus [19] = assay: Neurotoxicity in Sprague-Dawley rat at 30 mg/kg, ip after 0.5 hrs by rotarod test; type: toxicity, organism-based; parameters: dose 30 mg/kg, route intraperitoneal; conditions: in vivo
Rattus norvegicus [20] = assay: Anticonvulsant activity in Sprague-Dawley rat assessed as inhibition of maximal electroshock-induced seizures at 30 mg/kg, po after 4 hrs; type: functional, organism-based; parameters: dose 30 mg/kg; summary of the method: as §4
Rattus norvegicus [21] = assay: Neurotoxicity in Sprague-Dawley rat at 30 mg/kg, po after 2 hrs by rotarod test; type: toxicity, organism-based; parameters: dose 30 mg/kg, route oral; conditions: in vivo
Rattus norvegicus [22] = assay: Neurotoxicity in Sprague-Dawley rat at 30 mg/kg, po after 4 hrs by rotarod test; type: toxicity, organism-based; parameters: dose 30 mg/kg, route oral; conditions: in vivo
Rattus norvegicus [23] = assay: Anticonvulsant activity in Sprague-Dawley rat assessed as inhibition of maximal electroshock-induced seizures at 30 mg/kg, ip; type: functional, organism-based; parameters: dose 30 mg/kg
Mus musculus [24] = assay: Neurotoxicity in CF1 mouse at 100 mg/kg, ip after 0.5 hrs by rotarod test; type: toxicity, organism-based; parameters: dose 100 mg/kg, route intraperitoneal; conditions: in vivo; summary of the method: as §3
Rattus norvegicus [25] = assay: Anticonvulsant activity in Sprague-Dawley rat assessed as inhibition of maximal electroshock-induced seizures at 30 mg/kg, po after 0.25 hrs; type: functional, organism-based; parameters: dose 30 mg/kg; summary of the method: as §4
Rattus norvegicus [26] = assay: Neurotoxicity in Sprague-Dawley rat at 30 mg/kg, ip after 1 hr by rotarod test; type: toxicity, organism-based; parameters: dose 30 mg/kg, route intraperitoneal; conditions: in vivo
Mus musculus [27] = assay: Neurotoxicity in CF1 mouse assessed as muscle spasms at 300 mg/kg, ip after 4 hrs by rotarod test; type: toxicity, organism-based, Muscle tissue; parameters: dose 300 mg/kg, route intraperitoneal; conditions: in vivo
Rattus norvegicus [28] = assay: Neurotoxicity in Sprague-Dawley rat at 30 mg/kg, po after 0.5 hrs by rotarod test; type: toxicity, organism-based; parameters: dose 30 mg/kg, route oral; conditions: in vivo
Mus musculus [29] = assay: Neurotoxicity in CF1 mouse assessed as ability to grasp rotarod at 300 mg/kg, ip after 4 hrs by rotarod test; type: toxicity, organism-based; parameters: dose 300 mg/kg, route intraperitoneal; conditions: in vivo
Summary of the method: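 Male albino CF#1 mice (18–25.5 g), free access to food and water except during testing, under NINDS Anticonvulsant Screening Program procedures. Compounds were suspended in 0.5% methylcellulose and given ip. Neurotoxicity was scored by rotarod 0.5 h and 4 h after dosing, at screening doses of 30, 100 or 300 mg/kg. Results are reported as affected/tested animals.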

Mus musculus [30] = assay: Neurotoxicity in CF1 mouse assessed as clonic seizures at 300 mg/kg, ip after 0.5 hrs by rotarod test; type: toxicity, organism-based; parameters: dose 300 mg/kg, route intraperitoneal; conditions: in vivo
Rattus norvegicus [31] = assay: Anticonvulsant activity in Sprague-Dawley rat assessed as inhibition of maximal electroshock-induced seizures at 30 mg/kg, po after 1 hr; type: functional, organism-based; parameters: dose 30 mg/kg; summary of the method: as §4

## CCCC(=O)OC(Cn1ccnc1)c1ccc2ccccc2c1 (centres undefined)
Mus musculus [1]
  inhibition: inactive
Mus musculus [2]
  inhibition: inactive
Pseudomonas aeruginosa
  MIC: > 1020 µg/mL
Mus musculus [3]
  inhibition: Active
Staphylococcus aureus
  MIC: 8 µg/mL (≈ 25.9 µM)
Mus musculus [4]
  Activity: Toxic
Mus musculus [5]
  Activity: Non-toxic
Mus musculus [6]
  Activity: Non-toxic
Enterococcus faecalis
  MIC: 128 µg/mL (≈ 415 µM)
Escherichia coli
  MIC: > 1020 µg/mL
Pichia kudriavzevii
  MIC: 256 µg/mL (≈ 830 µM)
Mus musculus [7]
  inhibition: Active
Mus musculus [8]
  Activity: Non-toxic
Mus musculus [9]
  inhibition: Active
Mus musculus [10]
  inhibition: inactive
Mus musculus [11]
  Activity: Non-toxic
Candida parapsilosis
  MIC: 64 µg/mL (≈ 208 µM)

## CCCC(CCC)C(=O)OC(Cn1ccnc1)c1ccc2ccccc2c1 (centres undefined)
Mus musculus [1]
  inhibition: inactive
Mus musculus [2]
  inhibition: inactive
Pseudomonas aeruginosa
  MIC: > 1020 µg/mL
Mus musculus [12]
  inhibition: Active
Staphylococcus aureus
  MIC: 8 µg/mL (≈ 21.9 µM)
Mus musculus [4]
  Activity: Toxic
Mus musculus [13]
  Activity: Toxic
Rattus norvegicus [14]
  inhibition: Active
Rattus norvegicus [15]
  Activity: Non-toxic
Rattus norvegicus [16]
  inhibition: inactive
Mus musculus [6]
  Activity: Non-toxic
Rattus norvegicus [17]
  Activity: Non-toxic
Rattus norvegicus [18]
  Activity: Non-toxic
Rattus norvegicus [19]
  Activity: Non-toxic
Enterococcus faecalis
  MIC: 16 µg/mL (≈ 43.9 µM)
Rattus norvegicus [20]
  inhibition: inactive
Escherichia coli
  MIC: > 1020 µg/mL
Pichia kudriavzevii
  MIC: 1020 µg/mL (≈ 2810 µM)
Rattus norvegicus [21]
  Activity: Non-toxic
Mus musculus [7]
  inhibition: Active
Rattus norvegicus [22]
  Activity: Non-toxic
Mus musculus [8]
  Activity: Non-toxic
Mus musculus [9]
  inhibition: Active
Rattus norvegicus [23]
  inhibition: Active
Mus musculus [24]
  Activity: Non-toxic
Rattus norvegicus [25]
  inhibition: inactive
Mus musculus [11]
  Activity: Non-toxic
Rattus norvegicus [26]
  Activity: Non-toxic
Mus musculus [27]
  Activity: Toxic
Rattus norvegicus [28]
  Activity: Non-toxic
Mus musculus [29]
  Activity: Toxic
Candida parapsilosis
  MIC: 1020 µg/mL (≈ 2810 µM)

## O=C(OC(Cn1ccnc1)c1ccc2ccccc2c1)c1ccccc1 (centres undefined)
Mus musculus [30]
  Activity: Toxic
Mus musculus [1]
  inhibition: inactive
Mus musculus [2]
  inhibition: inactive
Pseudomonas aeruginosa
  MIC: > 1020 µg/mL
Mus musculus [12]
  inhibition: Active
Staphylococcus aureus
  MIC: 8 µg/mL (≈ 23.4 µM)
Mus musculus [4]
  Activity: Toxic
Mus musculus [13]
  Activity: Toxic
Rattus norvegicus [16]
  inhibition: inactive
Mus musculus [6]
  Activity: Non-toxic
Rattus norvegicus [17]
  Activity: Non-toxic
Rattus norvegicus [18]
  Activity: Non-toxic
Enterococcus faecalis
  MIC: 32 µg/mL (≈ 93.5 µM)
Rattus norvegicus [20]
  inhibition: inactive
Escherichia coli
  MIC: > 1020 µg/mL
Pichia kudriavzevii
  MIC: 512 µg/mL (≈ 1500 µM)
Rattus norvegicus [21]
  Activity: Non-toxic
Mus musculus [7]
  inhibition: Active
Rattus norvegicus [22]
  Activity: Non-toxic
Mus musculus [8]
  Activity: Non-toxic
Mus musculus [9]
  inhibition: inactive
Mus musculus [10]
  inhibition: inactive
Rattus norvegicus [31]
  inhibition: inactive
Rattus norvegicus [28]
  Activity: Non-toxic
Candida parapsilosis
  MIC: 1020 µg/mL (≈ 2990 µM)
